# Results from ChEMBL document CHEMBL3244197, “Mercaptoimidazolylpropionic acid hydrobromide. Inhibition of tadpole collagenase and related properties” (J Med Chem, 1978).
# Calls of active or inactive are those of the source. No cut-off for these calls is given here.
# What was measured:
# [1] = species on record: Rana catesbeiana; test: (§1) Inhibition of Rana catesbeiana tadpole collagenase using lathyritic rat skin collagen as substrate after 41 hrs by radial diffusion assay
# How it was run: (§2)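 Enzyme cultured from tadpole tail fin and back skin, purified by ammonium sulfate precipitation and Sephadex G-200, concentrated 20-fold by ultrafiltration at 4 °C. Gel: Tris-buffered pH 7.6, 1% agarose with 0.1% collagen, set 2 h at 20 °C, held ≥40 h at 4 °C. Wells (3.0 mm) received 15 µL enzyme ± inhibitor. Incubation 41 h at 28 °C, then 2 h at 37 °C. Lysis-zone diameter read as radial diffusion units; concentration for 50% inhibition taken.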
# [2] = Half life of the compound in phosphate buffer with 214 ml/min oxygen flow assessed as oxidation at 0.25 mM by Ellman's method; format: physicochemical
# How it was run: (§3)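 35 mL sample, 0.1 M phosphate buffer pH 7.4, oxygen-saturated; water-vapour-saturated O2 bubbled through via gas dispersion tube at 20 °C. 200 µL aliquots withdrawn over time; remaining SH titre measured by quantitative Ellman determination; half-time in hours.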
# [3] = Half life of the compound in phosphate buffer with 400 ml/min oxygen flow assessed as oxidation at 0.14 mM by Ellman's method; format: physicochemical; how it was run: as §3
# [4] = as §1; details: read-out: I50; how it was run: as §2
# [5] = system: Bacillus subtilis; test: Mutagenicity in repair-deficient Bacillus subtilis assessed as growth inhibition at 0.1 M; format: toxicity, organism-based; details: in vivo
# How it was run: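 Repair-deficient tester strains exposed to test compound at 0.10 M, with chloroacetaldehyde (0.10 M) as mutagen reference; growth inhibition scored.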
# [6] = system: Mus musculus; test: Toxicity in Swiss-Wistar mouse assessed as body weight gain at 189 mg/kg, ip after 3 days (reference value: 20%); format: organism-based; set-up: dose 189 mg/kg, route intraperitoneal; details: in vivo, 72 h
# [7] = system: Mus musculus; test: Toxicity in Swiss-Wistar mouse assessed as body weight gain at 418 mg/kg, ip after 3 days (reference value: 20%); format: organism-based; set-up: dose 418 mg/kg, route intraperitoneal; details: in vivo, 72 h
# [8] = system: Mus musculus; test: Toxicity in Swiss-Wistar mouse assessed as body weight gain at 885 mg/kg, ip after 3 days (reference value: 20%); format: organism-based; set-up: dose 885 mg/kg, route intraperitoneal; details: in vivo, 72 h
# [9] = system: Mus musculus; test: Toxicity in Swiss-Wistar mouse assessed as body weight gain at 1980 mg/kg, ip after 3 days (reference value: 20%); format: organism-based; set-up: dose 1980 mg/kg, route intraperitoneal; details: in vivo, 72 h
# [10] = system: Mus musculus; test: Toxicity in Swiss-Wistar mouse assessed as change in health condition at 189 to 1980 mg/kg, ip after 7 days; format: organism-based; set-up: dose 189-1980 mg/kg, route intraperitoneal; details: in vivo, 168 h
# [11] = Half life of the compound in phosphate buffer with 214 ml/min oxygen flow assessed as oxidation at 0.24 mM by Ellman's method; format: physicochemical; how it was run: as §3
# [12] = Half life of the compound in phosphate buffer with 360 ml/min oxygen flow assessed as oxidation at 0.16 mM by Ellman's method; format: physicochemical; how it was run: as §3
# [13] = Half life of the compound in phosphate buffer with 200 ml/min oxygen flow assessed as oxidation at 0.28 mM by Ellman's method; format: physicochemical; how it was run: as §3
# [14] = Half life of the compound in phosphate buffer with 350 ml/min oxygen flow assessed as oxidation at 0.27 mM by Ellman's method; format: physicochemical; how it was run: as §3
smiles,measurement,setting,value
O=C(O)C(Br)Cc1cnc[nH]1 (racemic),I50,[1],inactive
Br.O=C(O)C(S)Cc1cnc[nH]1 (racemic),half-life at 250 µM,[2],12.7 h
same,half-life at 140 µM,[3],8.7 h
same,IC50,[4],3.8 mM
same,Activity,[5],Non-toxic
same,Activity,[6],22%
same,Activity,[7],18%
same,Activity,[8],23%
same,Activity,[9],18%
same,Activity,[10],Non-toxic
N[C@@H](Cc1c[nH]cn1)C(=O)O [HISTIDINE],IC50,[4],≥ 100 mM
N[C@@H](CS)C(=O)O [CYSTEINE],half-life at 240 µM,[11],6.4 h
same,half-life at 160 µM,[12],5.3 h
same,IC50,[4],8.7 mM
CC(=O)N[C@@H](CS)C(=O)O [ACETYLCYSTEINE],half-life at 280 µM,[13],12.8 h
same,half-life at 270 µM,[14],10.9 h
same,IC50,[4],≥ 100 mM
